Rows were chosen to be rich in hits. Some 2.1% of all compounds tested hit in one or more screens of this group.
Apaf-1 inh – inhibitors of human Apaf-1 apoptosome, primary screen, biochemical, DEVD-Rh110 fluorescence, uHTS. reconstituted apoptosome caspase-3 activity. inhibition, % at 20 µM. 330,000 compounds, 0.71% hits. AID 489030, 2010; active = inhibition of at least 40% at 20 µM
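Medium: Hepes buffer, pH 7.5 / System: biochemical Apaf-1 apoptosome reconstitution / Measured by: Rh110 fluorescence, excitation 480 nm, emission 540 nm / Times: compound with Apaf-1, dATP, procaspase-3 30 min, then 50 min reaction, room temperature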
TDP2 inh – human TDP2 enzyme inhibitors, primary screen, biochemical, epi absorbance, recombinant enzyme; Tyrosyl-DNA phosphodiesterase 2 (Homo sapiens), O95551; 370,000 compounds, 0.34% hits; inhibition, % at 12.8 µM; T5PNP hydrolysis, p-nitrophenol absorbance 415 nm;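 active = inhibition above the mean of all tested compounds plus 3 SD, set per campaign, cut at about 25% in these data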
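Read-out basis: percent inhibition. System: recombinant human TDP2. Buffer or medium: Mg2+-containing Tris-HCl buffer, pH 7.5. Repeats: single replicate. Timing: reaction 2 h, 37 °C. Benchmarks: high control without enzyme, low control DMSO plus TDP2. Probe or stimulus: 5 mM T5PNP. Doses: 12.8 µM only. Measured by: epi absorbance of p-nitrophenol freed from T5PNP by hydrolysis.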
GSTO1 counter – inhibitors of recombinant GSTO1, primary screen, counter-screen for RBBP9 inhibitor project, biochemical, fluorescence polarization. activity-based probe fluorescence polarization. Glutathione S-transferase omega-1 (Homo sapiens), P78417. AID 1974, 2009. inhibition, % at 5.96 µM. 300,000 compounds, 1.1% hits;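 active = inhibition above the campaign mean inhibition plus 3 SD, cut at about 35% in these data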
PP5 primary – PP5 phosphatase inhibitors, primary screen, biochemical, fluorescence. purified PP5c, OMFP substrate fluorescence. inhibition, % at 6.7 µM. 320,000 compounds, 0.18% hits;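 active = inhibition above the campaign's mean inhibition across all tested compounds plus 3 SD, cut at about 9.5% in these data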
Target sequence (P53041 whole entry, looked up): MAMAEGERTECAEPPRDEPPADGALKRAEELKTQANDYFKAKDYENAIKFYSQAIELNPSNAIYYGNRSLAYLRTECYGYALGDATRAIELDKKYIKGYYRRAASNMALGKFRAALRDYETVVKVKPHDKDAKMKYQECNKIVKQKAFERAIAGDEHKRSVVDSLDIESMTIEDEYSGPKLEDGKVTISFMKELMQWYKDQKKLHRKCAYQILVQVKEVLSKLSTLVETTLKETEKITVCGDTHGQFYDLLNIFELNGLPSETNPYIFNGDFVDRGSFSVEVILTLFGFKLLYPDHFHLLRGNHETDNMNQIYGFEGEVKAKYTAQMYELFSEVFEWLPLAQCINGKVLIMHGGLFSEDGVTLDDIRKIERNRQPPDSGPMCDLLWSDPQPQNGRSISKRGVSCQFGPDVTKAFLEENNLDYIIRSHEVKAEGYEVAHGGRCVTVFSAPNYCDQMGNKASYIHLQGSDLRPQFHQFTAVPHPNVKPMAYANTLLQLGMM
PP1 counter – PP1-alpha phosphatase inhibitors, primary screen, counter-screen for PP5 inhibitor project, biochemical, fluorescence, OMFP substrate, single point. Serine/threonine-protein phosphatase PP1-alpha catalytic subunit (Homo sapiens), P62136. purified PP1alpha. inhibition, % at 6.7 µM. 320,000 compounds, 0.9% hits;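 active = inhibition above the mean inhibition of all tested compounds plus 3 SD, computed separately for each screening campaign, cut at about 15% in these data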
Hits are given with their value; - = inactive; . = no result given.

SMILES | Apaf-1 inh | TDP2 inh | GSTO1 counter | PP5 primary | PP1 counter
COC/C=C/C1=CC2=CC(=O)C(C)(OC(=O)c3cnc4ccccc4n3)C(=O)C2=CN1CC(C)C (centres undefined) | 41.1 | . | - | - | -
O=C(NC1CCCCN(Cc2cccc(Cl)c2)C1=O)c1cccs1 (centres undefined) | . | - | . | . | .
O=c1[nH]cc(S(=O)(=O)N2CCN(c3cccc(C(F)(F)F)c3)CC2)c(=O)[nH]1 | - | - | - | - | 16
COC(=O)c1c(NC(=O)CN2CCN(c3ccccc3Cl)CC2)sc(C)c1C | - | - | 36.6 | - | -
Cc1cc(=O)[nH]c(N/N=C/c2c(O)n(-c3ccccc3)c(=O)c3ccccc23)n1 | - | - | - | - | 17
Cc1nn(C)c(C)c1NC(=O)CSc1nc(-c2ccccc2Cl)nc2c1cnn2-c1ccccc1 | - | - | - | - | 16
COc1cc(C2C(C(=O)c3ccco3)=C(O)C(=O)N2Cc2ccccc2)ccc1O (centres undefined) | - | - | - | - | -
O=C(Nc1ccc(Cl)cc1)[C@@H]1[C@@H]2C(=O)N(c3ccc4ccccc4c3)C(=O)[C@@H]2[C@H]2C=CC=NN21 | - | - | - | - | 15.2
COc1ccccc1NC(=O)COn1nnc2ccc(S(=O)(=O)N3CCOCC3)cc21 | - | - | 35.7 | - | -
O=C(N/N=C\c1ccc(-c2ccccc2[N+](=O)[O-])o1)C1COc2cc3ccccc3cc2O1 (centres undefined) | 81.0 | - | - | - | -
COc1cccc(CO[C@H]2C=C[C@@H](c3ccccc3)O[C@@H]2COC(C)=O)c1 | . | - | . | . | .
CCC(=O)Nc1ccc(N2CCCCC2)cc1 | - | - | - | - | -
CCc1nnc(NC(=O)c2ccc(S(=O)(=O)N(C)c3ccccc3)cc2)o1 | - | - | - | - | 16.4
COC/C=C/C1=CC2=CC(=O)C(C)(OC(=O)c3cnc4ccccc4n3)C(=O)C2=CN1c1ccc(CO)cc1 (centres undefined) | - | . | 36.7 | - | 19.7
CCN(c1cccc(C)c1)S(=O)(=O)c1ccc2c(c1)oc(=O)n2C | - | - | - | - | -
Cn1cc(C(=O)c2ccc(Cl)cc2Cl)cc1C(=O)N/N=C(\N)COc1ccc(Cl)cc1 | - | - | - | - | 15.8
COc1ccc(Cl)cc1-c1cc(C(=O)NCc2ccccc2)[nH]n1 | . | - | . | . | .
CCN(CC)c1ccc(S(=O)(=O)Nc2cc(Cl)ccc2Cl)cc1NC(=S)NC(=O)C1CCCC1 | - | - | - | - | 15.3
O=C(N[C@@H]1CCC(=O)N(CC[C@H](Sc2ccc(Br)cc2)c2ccccc2)CC1)OCc1ccccc1 | - | - | . | - | 16
CCN1CCN(CCCNC(=O)c2ccc(/C=C3/Oc4ccccc4N(Cc4cccc(C)c4)C3=O)cc2)CC1 | 46.8 | . | - | - | -
O=[N+]([O-])c1ccc(C=NN2CCOCC2)s1 | . | - | . | . | .
Nc1[nH]c(C(=O)c2ccccc2)c(-c2ccc(Br)cc2)c1C(=O)NCCCN1CCOCC1 | . | - | . | . | .
Cc1cc(C(=O)CSc2nnnn2C)c(C)n1-c1cccc(F)c1 | - | - | - | - | -
Cc1nn(-c2ccccc2)c2sc(C(=O)NC3CCCc4ccccc43)cc12 (centres undefined) | . | - | . | . | .
CC1=C(C#N)C(=O)N(C2CCS(=O)(=O)C2)C(=O)/C1=C\c1ccc(C)o1 (centres undefined) | - | . | 36 | - | -
SMILES | Apaf-1 inh | TDP2 inh | GSTO1 counter | PP5 primary | PP1 counter
CCCCCCCCNS(=O)(=O)CC1NCc2ccccc21 (centres undefined) | . | - | . | . | .
CCN1/C(=C/c2ccc3ccccc3[n+]2CCCS(=O)(=O)[O-])C=Cc2cc(C)ccc21 | . | - | . | . | .
COc1ccc(CCn2c(N)c(C(=O)NCc3ccco3)c3nc4ccccc4nc32)cc1 | - | - | - | - | -
COc1ccc(CNc2oc(COc3ccccc3Cl)nc2C#N)cc1 | - | - | 35 | - | -
CN1CCN(c2cc(N3CCN(C(=O)c4ccco4)CC3)c3c4c(onc24)-c2ccccc2C3=O)CC1 | 82.4 | . | - | - | -
CCN(CC)CCC(c1ccc(N(C)C)cc1)c1c(OC)cc(OC)c2ccc(=O)oc12 (centres undefined) | - | - | - | - | -
COC1=C[C@H](C(=O)NCc2ccccn2)[C@@]2(C)Cc3ccccc3[C@H]2CC1=O | . | - | . | . | .
C[C@H]1CNC(=O)c2c(C(=O)N3CCN(c4ccccc4)CC3)ncn21 | . | - | . | . | .
COc1ccc(/C=C2\CC3(OC(=O)C4CCCCC4)CCCN2C3)cc1 (centres undefined) | . | - | . | . | .
Fc1ccc(CN2CCN(C(c3ccccc3)c3ccccc3)CC2)cc1 | - | - | - | - | 15.8
Cc1ccc(C(NC(=O)N2CCOCC2)=C(Cl)Cl)cc1F | - | - | 36 | - | -
Clc1cccc(Nc2nc(-c3ccncc3)cs2)c1 | - | - | - | - | 16.7
CC(C)CC(=O)O/N=C1\C(=O)N(Cc2ccc(Cl)cc2)c2ccc([N+](=O)[O-])cc21 | - | . | 40.3 | - | 16.6
CCN(CC)C(=O)CC[C@H]1CC[C@]2(CCCN(Cc3cccc4ccccc34)C2)O1 | . | - | . | . | .
Oc1ccc(C2C[C@H]3CC[C@@H]2C3)cc1O (some centres undefined) | - | - | 42.4 | - | -
Cc1[nH]c2ccccc2c1CC(=O)Nc1ccc(N(C)c2cccnc2)c(-c2cccc(Cl)c2)c1 | . | - | . | . | .
C=CCN(C)CC#Cc1ccc(F)cc1 | . | - | . | . | .
O=C(CCl)Nc1ccc(N2CCCCCC2)cc1 | - | - | 94.9 | - | -
CCOc1ccc(NC(=O)CSc2nnc(C)n2Cc2ccccc2)cc1 | - | - | - | - | 16.3
CCOc1ccc(S(N)(=O)=O)cc1-c1nc2c(C(C)(C)C)nn(C)c2c(=O)[nH]1 | - | - | - | - | -
CCNc1c2c3c(cccc3n(C)c1=O)C(=O)c1ccccc1-2 | - | . | 42 | - | -
O=C(O)/C=C/C(=O)Nc1ccc2c(c1)C(=O)c1ccccc1C2=O | - | - | 37 | - | -
Cc1ccc(CNC(=O)COC(=O)Cc2ccc(-c3ccccc3)cc2)cc1 | - | - | - | - | 16.0
CCN(CC)c1ccc(N=Cc2ccccc2[N+](=O)[O-])cc1 | 62.0 | - | 68.8 | - | -
Cc1cc(N2CCN(C(=O)OC(C)(C)C)C[C@H]2C)ccc1Br | . | - | . | . | .
C=CCN1C(=O)[C@@H](CC(=O)NCCCOC)[C@]2(C(=O)OCC)CCCCC/C=C/12 | . | - | . | . | .
O=C(Cc1ccc(Br)cc1)NC1CCCc2ccccc21 (centres undefined) | - | - | - | - | -
